Activity calls are given as the source filed them. The rule behind the calls is not given here.
What was measured:
Staphylococcus aureus [1] = assay: Antibacterial activity against methicillin-resistant Staphylococcus aureus clinical isolate 18 assessed as bacterial growth inhibition after 24 hrs by CLSI protocol based broth microdilution assay; type: functional
In short: (§1)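 Broth dilution MIC against 19 multidrug-resistant clinical S. aureus isolates, each taken from a different specimen type.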

Staphylococcus aureus [2] = assay: Antibiofilm activity against methicillin-resistant Staphylococcus aureus clinical isolate 3 assessed as disruption of preformed biofilm up to 2 mg/L after 24 hrs by MTT assay; type: functional, organism-based; details: dose mg/L <=2, time 24.0 hrs
In short: (§2)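 Biofilms of clinical MRSA isolates that form biofilm in culture were preformed for 24 h and then exposed to compound to measure disruption. Significance of control vs treated is given at p < 0.05, 0.01 and 0.001.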

Pseudomonas aeruginosa = assay: Antibacterial activity against Pseudomonas aeruginosa assessed as bacterial growth inhibition after 24 hrs by CLSI protocol based broth microdilution assay; type: functional
Staphylococcus aureus [3] = assay: Antibacterial activity against methicillin-resistant Staphylococcus aureus clinical isolate 7 assessed as bacterial growth inhibition after 24 hrs by CLSI protocol based broth microdilution assay; type: functional; in short: as §1
Staphylococcus aureus [4] = assay: Antibiofilm activity against methicillin-resistant Staphylococcus aureus clinical isolate 18 assessed as disruption of preformed biofilm up to 2 mg/L after 24 hrs by MTT assay; type: functional, organism-based; details: dose mg/L <=2, time 24.0 hrs; in short: as §2
Staphylococcus aureus [5] = assay: Antibacterial activity against methicillin-resistant Staphylococcus aureus clinical isolate 4 assessed as bacterial growth inhibition after 24 hrs by CLSI protocol based broth microdilution assay; type: functional; in short: as §1
Staphylococcus aureus [6] = assay: Antibacterial activity against methicillin-resistant Staphylococcus aureus clinical isolate 19 assessed as bacterial growth inhibition after 24 hrs by CLSI protocol based broth microdilution assay; type: functional; in short: as §1
Staphylococcus aureus [7] = assay: Antibiofilm activity against methicillin-resistant Staphylococcus aureus clinical isolate 2 assessed as disruption of preformed biofilm up to 2 mg/L after 24 hrs by MTT assay; type: functional, organism-based; details: dose mg/L <=2, time 24.0 hrs; in short: as §2
Staphylococcus aureus [8] = assay: Antibacterial activity against methicillin-resistant Staphylococcus aureus clinical isolate 15 assessed as bacterial growth inhibition after 24 hrs by CLSI protocol based broth microdilution assay; type: functional; in short: as §1
Candida tropicalis = assay: Antifungal activity against Candida tropicalis assessed as fungal growth inhibition after 24 hrs by CLSI protocol based broth microdilution assay; type: functional
Staphylococcus aureus [9] = assay: Antibacterial activity against methicillin-resistant Staphylococcus aureus clinical isolate 5 assessed as bacterial growth inhibition after 24 hrs by CLSI protocol based broth microdilution assay; type: functional; in short: as §1
Enterococcus faecium = assay: Antibacterial activity against Enterococcus faecium assessed as bacterial growth inhibition after 24 hrs by CLSI protocol based broth microdilution assay; type: functional
Staphylococcus aureus [10] = assay: Antibiofilm activity against methicillin-resistant Staphylococcus aureus clinical isolate 6 assessed as disruption of preformed biofilm up to 2 mg/L after 24 hrs by MTT assay; type: functional, organism-based; details: dose mg/L <=2, time 24.0 hrs; in short: as §2
Staphylococcus aureus [11] = assay: Antibacterial activity against methicillin-resistant Staphylococcus aureus clinical isolate 2 assessed as bacterial growth inhibition after 24 hrs by CLSI protocol based broth microdilution assay; type: functional; in short: as §1
Staphylococcus aureus [12] = assay: Binding affinity to Staphylococcus aureus ATCC 6538 fabI expressed in Escherichia coli BL21 (DE3) assessed as tetramer transition of partial dimer resulting in peak shift at 1:10:10 ratio incubated for overnight in presence of NADP+ by analytical size exclusion chromatography; details: time 12.0 hrs
Staphylococcus aureus [13] = assay: Antibiofilm activity against methicillin-resistant Staphylococcus aureus ATCC 43300 assessed as reduction in biofilm biomass up to 1 mg/L after 24 hrs by scanning electronic microscopic imaging analysis; type: functional, organism-based; details: dose mg/L <=1, time 24.0 hrs
In short: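 Scanning electron microscopy of 24 h MRSA ATCC 43300 biofilm, untreated or grown with stepwise increasing compound concentrations.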

Staphylococcus aureus [14] = assay: Antibacterial activity against methicillin-resistant Staphylococcus aureus clinical isolate 17 assessed as bacterial growth inhibition after 24 hrs by CLSI protocol based broth microdilution assay; type: functional; in short: as §1
Staphylococcus aureus [15] = assay: Antibiofilm activity against methicillin-resistant Staphylococcus aureus clinical isolate 17 assessed as disruption of preformed biofilm up to 2 mg/L after 24 hrs by MTT assay; type: functional, organism-based; details: dose mg/L <=2, time 24.0 hrs; in short: as §2
Staphylococcus aureus [16] = assay: Antibacterial activity against methicillin-resistant Staphylococcus aureus clinical isolate 14 assessed as bacterial growth inhibition after 24 hrs by CLSI protocol based broth microdilution assay; type: functional; in short: as §1
Staphylococcus aureus [17] = assay: Antibiofilm activity against methicillin-resistant Staphylococcus aureus ATCC 43300 assessed as inhibition of biofilm at 0.5 to 2 mg/L after 24 hrs by MTT assay; type: functional, organism-based; details: dose mg/L 0.5-2, time 24.0 hrs
In short: (§3)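 Biofilm growth of MRSA ATCC 43300 measured in the presence of compound in cultivation plates, with a DMSO control. Significance of control vs treated is given at p < 0.05, 0.01 and 0.001.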

Staphylococcus aureus [18] = assay: Antibacterial activity against methicillin-resistant Staphylococcus aureus clinical isolate 12 assessed as bacterial growth inhibition after 24 hrs by CLSI protocol based broth microdilution assay; type: functional; in short: as §1
Staphylococcus aureus [19] = assay: Antibacterial activity against methicillin-resistant Staphylococcus aureus clinical isolate 11 assessed as bacterial growth inhibition after 24 hrs by CLSI protocol based broth microdilution assay; type: functional; in short: as §1
Staphylococcus aureus [20] = assay: Antibacterial activity against methicillin-resistant Staphylococcus aureus clinical isolate 1 assessed as bacterial growth inhibition after 24 hrs by CLSI protocol based broth microdilution assay; type: functional; in short: as §1
Staphylococcus aureus [21] = assay: Antibiofilm activity against methicillin-resistant Staphylococcus aureus clinical isolate 4 assessed as disruption of preformed biofilm up to 2 mg/L after 24 hrs by MTT assay; type: functional, organism-based; details: dose mg/L <=2, time 24.0 hrs; in short: as §2
GES1 = assay: Cytotoxicity against human GES1 cells assessed as reduction in cell viability at 80 mg/L after 24 hrs by MTT assay relative to control; type: cell-based; details: ges1, 24 h, at 80 µg/mL
Staphylococcus aureus [22] = assay: Antibacterial activity against methicillin-resistant Staphylococcus aureus clinical isolate 8 assessed as bacterial growth inhibition after 24 hrs by CLSI protocol based broth microdilution assay; type: functional; in short: as §1
Escherichia coli = assay: Antibacterial activity against Escherichia coli assessed as bacterial growth inhibition after 24 hrs by CLSI protocol based broth microdilution assay; type: functional
Staphylococcus aureus [23] = assay: Antibiofilm activity against methicillin-resistant Staphylococcus aureus clinical isolate 11 assessed as disruption of preformed biofilm up to 2 mg/L after 24 hrs by MTT assay; type: functional, organism-based; details: dose mg/L <=2, time 24.0 hrs; in short: as §2
Staphylococcus aureus [24] = assay: Antibiofilm activity against methicillin-resistant Staphylococcus aureus clinical isolate 16 assessed as disruption of preformed biofilm up to 2 mg/L after 24 hrs by MTT assay; type: functional, organism-based; details: dose mg/L <=2, time 24.0 hrs; in short: as §2
Staphylococcus aureus [25] = assay: Antibiofilm activity against methicillin-resistant Staphylococcus aureus clinical isolate 5 assessed as disruption of preformed biofilm up to 2 mg/L after 24 hrs by MTT assay; type: functional, organism-based; details: dose mg/L <=2, time 24.0 hrs; in short: as §2
Staphylococcus aureus [26] = assay: Antibacterial activity against methicillin-resistant Staphylococcus aureus clinical isolate 6 assessed as bacterial growth inhibition after 24 hrs by CLSI protocol based broth microdilution assay; type: functional; in short: as §1
Staphylococcus aureus [27] = assay: Inhibition of Staphylococcus aureus ATCC 6538 fabI expressed in Escherichia coli BL21 (DE3) assessed as oxidation of NADPH to NADP+ using trans-2-octenoyl CoA as substrate incubated for 2 hrs in presence of NADPH by spectrophotometric analysis
Staphylococcus aureus [28] = assay: Antibacterial activity against methicillin-resistant Staphylococcus aureus clinical isolate 16 assessed as bacterial growth inhibition after 24 hrs by CLSI protocol based broth microdilution assay; type: functional; in short: as §1
Staphylococcus aureus [29] = assay: Antibacterial activity against methicillin-resistant Staphylococcus aureus clinical isolate 9 assessed as bacterial growth inhibition after 24 hrs by CLSI protocol based broth microdilution assay; type: functional; in short: as §1
Staphylococcus aureus [30] = assay: Antibiofilm activity against methicillin-resistant Staphylococcus aureus ATCC 43300 assessed as reduction in biofilm biomass at 0.5 to 4 mg/L after 24 hrs by MTT assay; type: functional, organism-based; details: dose mg/L 0.5-4, time 24.0 hrs; in short: as §3
Staphylococcus aureus [31] = assay: Antibacterial activity against methicillin-resistant Staphylococcus aureus clinical isolate 10 assessed as bacterial growth inhibition after 24 hrs by CLSI protocol based broth microdilution assay; type: functional; in short: as §1
Candida albicans = assay: Antifungal activity against Candida albicans assessed as fungal growth inhibition after 24 hrs by CLSI protocol based broth microdilution assay; type: functional
Bacillus cereus = assay: Antibacterial activity against Bacillus cereus assessed as bacterial growth inhibition after 24 hrs by CLSI protocol based broth microdilution assay; type: functional
Staphylococcus aureus [32] = assay: Antibacterial activity against Staphylococcus aureus assessed as bacterial growth inhibition after 24 hrs by CLSI protocol based broth microdilution assay; type: functional
Staphylococcus aureus [33] = assay: Antibacterial activity against methicillin-resistant Staphylococcus aureus clinical isolate 3 assessed as bacterial growth inhibition after 24 hrs by CLSI protocol based broth microdilution assay; type: functional; in short: as §1
Staphylococcus aureus [34] = assay: Antibiofilm activity against methicillin-resistant Staphylococcus aureus clinical isolate 12 assessed as disruption of preformed biofilm up to 2 mg/L after 24 hrs by MTT assay; type: functional, organism-based; details: dose mg/L <=2, time 24.0 hrs; in short: as §2
L02 = assay: Cytotoxicity against human L02 cells assessed as reduction in cell viability at 80 mg/L after 24 hrs by MTT assay relative to control; type: cell-based; details: l02, 24 h, at 80 µg/mL
Staphylococcus aureus [35] = assay: Antibacterial activity against methicillin-resistant Staphylococcus aureus clinical isolate 13 assessed as bacterial growth inhibition after 24 hrs by CLSI protocol based broth microdilution assay; type: functional; in short: as §1

SMILES: Oc1c(Br)cc(Cl)cc1CNc1cc(C(F)(F)F)ccc1Cl
- MIC (Staphylococcus aureus [1]): ≤ 1 µg/mL
- Activity (Staphylococcus aureus [2]): Active
- MIC (Pseudomonas aeruginosa): ≥ 64 µg/mL
- MIC (Staphylococcus aureus [3]): ≤ 1 µg/mL
- Activity (Staphylococcus aureus [4]): Active
- MIC (Staphylococcus aureus [5]): ≤ 1 µg/mL
- MIC (Staphylococcus aureus [6]): ≤ 1 µg/mL
- Activity (Staphylococcus aureus [7]): Active
- MIC (Staphylococcus aureus [8]): ≤ 1 µg/mL
- MIC (Candida tropicalis): ≥ 64 µg/mL
- MIC (Staphylococcus aureus [9]): ≤ 1 µg/mL
- MIC (Enterococcus faecium): ≤ 2 µg/mL
- Activity (Staphylococcus aureus [10]): Active
- MIC (Staphylococcus aureus [11]): ≤ 1 µg/mL
- Activity (Staphylococcus aureus [12]): Active
- inhibition (Staphylococcus aureus [13]): Active
- MIC (Staphylococcus aureus [14]): ≤ 1 µg/mL
- Activity (Staphylococcus aureus [15]): Active
- MIC (Staphylococcus aureus [16]): ≤ 1 µg/mL
- inhibition (Staphylococcus aureus [17]): Active
- MIC (Staphylococcus aureus [18]): ≤ 1 µg/mL
- MIC (Staphylococcus aureus [19]): ≤ 1 µg/mL
- MIC (Staphylococcus aureus [20]): ≤ 1 µg/mL
- Activity (Staphylococcus aureus [21]): Active
- Activity (GES1): 50%
- MIC (Staphylococcus aureus [22]): ≤ 1 µg/mL
- MIC (Escherichia coli): ≥ 64 µg/mL
- Activity (Staphylococcus aureus [23]): Active
- Activity (Staphylococcus aureus [24]): Active
- Activity (Staphylococcus aureus [25]): Active
- MIC (Staphylococcus aureus [26]): ≤ 1 µg/mL
- inhibition (Staphylococcus aureus [27]): Active
- MIC (Staphylococcus aureus [28]): ≤ 1 µg/mL
- MIC (Staphylococcus aureus [29]): ≤ 1 µg/mL
- Activity (Staphylococcus aureus [30]): Active
- MIC (Staphylococcus aureus [31]): ≤ 1 µg/mL
- MIC (Candida albicans): ≥ 64 µg/mL
- MIC (Bacillus cereus): ≤ 2 µg/mL
- MIC (Staphylococcus aureus [32]): ≤ 2 µg/mL
- MIC (Staphylococcus aureus [33]): ≤ 1 µg/mL
- Activity (Staphylococcus aureus [34]): Active
- Activity (L02): 50%
- MIC (Staphylococcus aureus [35]): ≤ 1 µg/mL

Source: ChEMBL document CHEMBL4665639, “N-Benzylanilines as Fatty Acid Synthesis Inhibitors against Biofilm-related Methicillin-resistant Staphylococcus aureus” (ACS Med Chem Lett, 2019)
